# Results from different studies.
# Lines come from different studies, so protocols differ.
# Effect on: cell growth or viability
Structure (SMILES),cell line,test,setting,endpoint,result
C=CC(=O)NC1CCN(c2ncc3ncnc(Nc4ccc(Oc5ccc6c(c5)ncn6C)c(C)c4)c3n2)CC1,CAL-120,,,EC50,4930 nM
C=CC(=O)N1CCN(c2nc(=O)n(-c3c(C)ccnc3C(C)C)c3nc(-c4c(O)cccc4F)c(F)cc23)[C@@H](C)C1,TOV21G,ATP luminescence,,IC50,> 10000 nM
CCCN1C(=O)[C@H](CC(C)C)NC(=O)[C@@H](N(C)C(=O)[C@H](CC2CCC2)NC(=O)[C@@H]2C[C@@H](F)CN2C(=O)[C@@](C)(O)C(F)(F)F)CCCCNC(=O)C2(CC2)NC(=O)[C@@H]1Cc1cc(Cl)ccc1Cl,NCI-H69,MTT,5 days,GI50,6 nM
COc1cc2c3c(n(CCCNCCO)c(=O)c2cc1OC)-c1nc2c(cc1C3=O)OCO2,RPMI-8226,MTS,72 h,IC50,559 nM
C[C@H](NC(=O)[C@H](CC(=O)NCC(C)(C)C)NC(=O)C(=O)c1c[nH]c2ccccc12)C(=O)NCc1ccc(F)cc1F,RPMI-8226,MTS,72 h,IC50,11500 nM
C=C(F)C(=O)N1CCN(c2nc(OC[C@@H]3CCCN3C)nc3c2CCN(c2cccc4cccc(Cl)c24)C3)C[C@@H]1CC#N,TOV21G,ATP luminescence,,IC50,> 10000 nM
COc1cccc2c1C(=O)c1c(O)c3c(c(O)c1C2=O)C[C@@](O)(C(=O)CO)C[C@@H]3O[C@H]1C[C@H](N)[C@H](O)[C@H](C)O1,MDA-MB-157,MTT,72 h,IC50,500 nM
CCC[C@H]1NC(=O)[C@H](Cc2cc(Cl)ccc2-c2cnn(C)c2)N(C)C(=O)[C@H](CC(C)C)NC(=O)[C@@H](N(C)C(=O)[C@H](CCCCN2CCOCC2)NC(=O)[C@@H](c2cccnc2)C2CCCCC2)CCCCNC1=O,NCI-H69,MTT,5 days,GI50,5200 nM
CCNCCCn1c2c(c3cc(OC)c(OC)cc3c1=O)C(=O)c1cc3c(nc1-2)OCO3,RPMI-8226,MTS,72 h,IC50,190 nM
